Laboratory results published in the RNAGym collection of RNA variant scans (doi:10.1126/science.aae0568).
Fewer inactive variants are shown than the library holds.

B1: tRNA (parent)
chain: GUUCCGUUGGCGUAAUGGUAACGCGUCUCCCUCCUAAGGAGAAGACUGCGGGUUCGAGUCCCGUACGGAACG

Variants of: B1
Assay: yeast fitness relative to wild type (ratio to wild type); higher = fitter; tRNA-Arg(CCU), competitive growth, 37 C, YPD
Summary of the method: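 Amplicons of the tRNA-Arg(CCU) gene were sequenced, 100-nucleotide paired-end, from the start population and from each end population of a pooled yeast competition. The competition, in six parallel replicates, lasted 24 hours in YPD at 37°C. Fitness relative to wild type was calculated from changes in genotype frequencies. Genotypes had to have ≥ 100 starting reads, and estimates < 0.5 were set to 0.5.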

Going from G56A A70C to G56A A70G, the yeast fitness falls from 1.06 to 0.886.

First: G56A U59C A65C A70G
Second: C60G C66G A69G
The yeast fitness of the first is lower: 0.568 for the first, 0.593 for the second.

First: G56U A65U G68C
Second: G68A A70G
The yeast fitness of the first is lower: ≤ 0.5 for the first, 0.885 for the second.

Compared with C66U G67A, U64C C66U is higher in yeast fitness: 0.841 for the first, 0.958 for the second.

First: A65C C66U
Second: A65C C66A
The yeast fitness of the first is higher: 0.89 for the first, 0.808 for the second.

First: A65C C66G
Second: U59A G68U
The yeast fitness of the first is lower: 0.588 for the first, 0.769 for the second.

Going from U59A G68A to A69G A70C, the yeast fitness rises from 0.791 to 0.896.

Going from A69G A70G to G56C A57C, the yeast fitness falls from 1.02 to 0.529.

Compared with G56C A57G, U64G A70U is higher in yeast fitness: 0.706 for the first, 0.787 for the second.

First: A57G A70C
Second: G63C A65U A70U
The yeast fitness of the first is higher: 0.859 for the first, 0.558 for the second.

First: U59G G67A
Second: C66G
The yeast fitness of the first is lower: 0.796 for the first, 0.902 for the second.

First: C66A
Second: C66U
The yeast fitness of the first is lower: 0.766 for the first, 0.968 for the second.

Going from G58A C62G to A57C C62U G68C, the yeast fitness falls from 1.14 to 0.539.

First: G63A
Second: G63C
The yeast fitness of the first is higher: 0.853 for the first, 0.812 for the second.

Going from G63U to G56C A69C, the yeast fitness falls from 0.825 to 0.818.

Compared with C60U C62G, C60U C62A is lower in yeast fitness: 0.688 for the first, ≤ 0.5 for the second.

First: C62U A69G A70U
Second: U59A A65G
The yeast fitness of the first is lower: 0.648 for the first, 1.11 for the second.

Going from G63A A65C to A57U C61U, the yeast fitness falls from 0.942 to 0.642.

Compared with C61G A70G, C61G A70U is higher in yeast fitness: 0.685 for the first, 0.772 for the second.

First: A65G A69U
Second: G58A C60U C62A
The yeast fitness of the first is higher: 0.993 for the first, 0.552 for the second.

Going from C55U C62U to C61G C66U, the yeast fitness falls from 0.708 to 0.635.

Going from U59C C61A C66A to C61U G68A A70G, the yeast fitness rises from ≤ 0.5 to 0.648.

Going from U64A A65U A70U to G56A G63A G67C, the yeast fitness falls from 0.601 to 0.543.

Compared with G56C C61A G63U, G56C A70G is higher in yeast fitness: 0.539 for the first, 0.672 for the second.

First: G56C A70U
Second: A57G U59A U64G
The yeast fitness of the first is higher: 0.83 for the first, ≤ 0.5 for the second.

First: G56C C60A
Second: C62U G68C A69G
The yeast fitness of the first is higher: 0.587 for the first, 0.567 for the second.

First: C61U U64A
Second: C61U U64C
The yeast fitness of the first is lower: 0.606 for the first, 0.902 for the second.

Going from A57U U59G C66U to G58C A69G, the yeast fitness rises from ≤ 0.5 to 0.961.

Going from G58A C60U to U59C A65C, the yeast fitness rises from 0.688 to 0.837.

Compared with A57G A69C, A57G A69U is higher in yeast fitness: 0.799 for the first, 0.943 for the second.

First: U59C C60U
Second: C60G A69U
The yeast fitness of the first is higher: 0.704 for the first, 0.655 for the second.

First: G63U U64A
Second: A65G
The yeast fitness of the first is lower: 0.676 for the first, 0.999 for the second.

Going from A65C to A65U, the yeast fitness falls from 1.01 to 0.993.

Going from G68A A69C to U59A U64G, the yeast fitness falls from 0.766 to 0.52.

Compared with C62G A70C, G58A C62U G63A is lower in yeast fitness: 0.679 for the first, 0.621 for the second.

Compared with C62U A65U G68C, C62U A70U is higher in yeast fitness: 0.602 for the first, 0.996 for the second.

First: U59A C62U
Second: C55U C61G A65G G68A
The yeast fitness of the first is higher: 0.922 for the first, 0.584 for the second.

First: A57G G58C
Second: A57G G58A
The yeast fitness of the first is higher: 1.03 for the first, 1.01 for the second.

Going from G58A C66U to C55G U59A C62U, the yeast fitness falls from 0.981 to ≤ 0.5.

Going from A57C A65G to A57C A65U, the yeast fitness rises from 0.573 to 0.606.

Compared with U64A C66U, U64A C66G is lower in yeast fitness: 0.942 for the first, 0.7 for the second.

Compared with C60A U64C, A57C U59C is lower in yeast fitness: 0.718 for the first, 0.613 for the second.

Compared with G56C C62G, G56C C62U is higher in yeast fitness: 0.559 for the first, 0.913 for the second.

First: A65U A70U
Second: C55U G63A
The yeast fitness of the first is higher: 1.11 for the first, 0.643 for the second.

Going from A57U A65U G67A G68C to C62U A65U, the yeast fitness rises from ≤ 0.5 to 0.93.

First: G58C C61U C66U
Second: G56C C62G G68C
The yeast fitness of the first is higher: 0.621 for the first, 0.56 for the second.

Compared with G56C G68A, C60A C66U is lower in yeast fitness: 0.7 for the first, 0.608 for the second.

Going from C60A C66G to G56C, the yeast fitness falls from 0.773 to 0.663.

Compared with G56U, G56A is higher in yeast fitness: 0.85 for the first, 1.03 for the second.

Going from C60A A65U A70U to G56A A65G C66U G68A, the yeast fitness rises from 0.53 to 0.609.

Going from A65U C66A to C62A A65U A70U, the yeast fitness falls from 0.751 to 0.531.

Compared with A69C, A69U is higher in yeast fitness: 1.03 for the first, 1.04 for the second.

Going from A69G to G56C A65U, the yeast fitness falls from 0.982 to 0.714.

Compared with G56C A65C, A57U C62A U64A is lower in yeast fitness: 0.754 for the first, ≤ 0.5 for the second.

Going from C55U G56C to C55U C60G, the yeast fitness falls from 0.593 to ≤ 0.5.

G58C C60A A65C and A65U C66G G68C cannot be ordered by yeast fitness: ≤ 0.5 for the first, ≤ 0.5 for the second.

Going from C62G G63C to C62A A65C, the yeast fitness rises from 0.588 to 0.766.

Compared with G58A C61A C62G, C55U G67A is higher in yeast fitness: 0.711 for the first, 0.871 for the second.

G58U A65G G67A and C60U C61G G67A cannot be ordered by yeast fitness: ≤ 0.5 for the first, ≤ 0.5 for the second.

First: G58A A65C G67A
Second: C60G G63A G67A
The yeast fitness of the first is higher: 0.643 for the first, ≤ 0.5 for the second.

First: C62U U64A
Second: C55G G67A
The yeast fitness of the first is higher: 0.735 for the first, 0.729 for the second.

Going from C55G G68U to C61A A70C, the yeast fitness rises from 0.522 to 0.694.

First: G63C G67A
Second: G63A G67C
The yeast fitness of the first is lower: 0.692 for the first, 0.707 for the second.

Compared with C62U C66G A70G, U59G C62U is higher in yeast fitness: 0.574 for the first, 0.875 for the second.

C55U G63A A65G and G56C A69U A70C cannot be ordered by yeast fitness: ≤ 0.5 for the first, ≤ 0.5 for the second.

Compared with G56C G58C C66U, C55U G63A A69C is lower in yeast fitness: 0.625 for the first, 0.537 for the second.

First: G58C G63C
Second: A57U A65C A69C
The yeast fitness of the first is higher: 0.702 for the first, ≤ 0.5 for the second.

Going from C60A C61A G63A to U59A C66U, the yeast fitness rises from 0.605 to 0.815.

Compared with U59A C66G, A65G G68U is higher in yeast fitness: 0.669 for the first, 0.809 for the second.

First: A65G G68A
Second: G63C A69U
The yeast fitness of the first is higher: 0.924 for the first, 0.709 for the second.

Compared with G63C A69C, A57G C60A C66G is lower in yeast fitness: 0.629 for the first, 0.558 for the second.

Compared with G58C U59C A70G, U59A C60G is lower in yeast fitness: 0.706 for the first, 0.655 for the second.

Going from G67A A69U to G67A A69C, the yeast fitness rises from 0.733 to 0.877.

Going from C60U A70G to C61U A70U, the yeast fitness rises from 0.786 to 1.04.

First: U59A C62G G67A
Second: G56C G63A
The yeast fitness of the first is lower: ≤ 0.5 for the first, 0.571 for the second.

Compared with C61G G63C, G63A C66G is higher in yeast fitness: 0.532 for the first, 0.678 for the second.

Going from C61U A69U to C60U G67A, the yeast fitness falls from 1.02 to 0.721.

Compared with A65C G68A, C66U A69G is higher in yeast fitness: 0.767 for the first, 0.801 for the second.

Going from A57C G68A to A57C G68U, the yeast fitness falls from 0.701 to 0.696.

First: A57G C62U G67A
Second: A57U G63C U64A A70U
The yeast fitness of the first is lower: ≤ 0.5 for the first, 0.646 for the second.

First: A65C A69C A70G
Second: C61G A65G
The yeast fitness of the first is lower: 0.554 for the first, 0.713 for the second.

Compared with C61G A65C, C55U U59C is higher in yeast fitness: 0.658 for the first, 0.683 for the second.
